Source: ChEMBL document CHEMBL1212838, “Investigations on the 2-thiazolylhydrazyne scaffold: synthesis and molecular modeling of selective human monoamine oxidase inhibitors” (Bioorg Med Chem, 2010)

Legend:
Homo sapiens = species: Homo sapiens; test: Selectivity index, ratio of IC50 for human recombinant MAOA to IC50 for human recombinant MAOB
[1] = biological target: T1, Amine oxidase [flavin-containing] B (Homo sapiens, UniProt P27338)
T1 sequence (P27338 whole entry): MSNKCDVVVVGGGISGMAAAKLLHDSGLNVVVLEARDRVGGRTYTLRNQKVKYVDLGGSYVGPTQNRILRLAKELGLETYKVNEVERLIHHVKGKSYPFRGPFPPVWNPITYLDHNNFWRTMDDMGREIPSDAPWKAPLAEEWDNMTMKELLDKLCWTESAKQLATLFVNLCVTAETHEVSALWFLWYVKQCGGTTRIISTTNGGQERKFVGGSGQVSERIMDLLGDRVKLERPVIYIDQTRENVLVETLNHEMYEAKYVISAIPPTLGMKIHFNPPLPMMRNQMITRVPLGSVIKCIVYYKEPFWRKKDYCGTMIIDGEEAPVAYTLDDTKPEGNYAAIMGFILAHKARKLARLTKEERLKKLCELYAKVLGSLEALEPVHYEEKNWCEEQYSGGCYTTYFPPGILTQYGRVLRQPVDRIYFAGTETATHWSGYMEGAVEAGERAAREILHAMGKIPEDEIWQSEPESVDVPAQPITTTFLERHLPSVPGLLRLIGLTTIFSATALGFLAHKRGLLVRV

[2] = biological target: T2, Amine oxidase [flavin-containing] A (Homo sapiens, UniProt P21397); test: Inhibition of human MAOA by fluorimetry
T2 sequence (P21397 whole entry): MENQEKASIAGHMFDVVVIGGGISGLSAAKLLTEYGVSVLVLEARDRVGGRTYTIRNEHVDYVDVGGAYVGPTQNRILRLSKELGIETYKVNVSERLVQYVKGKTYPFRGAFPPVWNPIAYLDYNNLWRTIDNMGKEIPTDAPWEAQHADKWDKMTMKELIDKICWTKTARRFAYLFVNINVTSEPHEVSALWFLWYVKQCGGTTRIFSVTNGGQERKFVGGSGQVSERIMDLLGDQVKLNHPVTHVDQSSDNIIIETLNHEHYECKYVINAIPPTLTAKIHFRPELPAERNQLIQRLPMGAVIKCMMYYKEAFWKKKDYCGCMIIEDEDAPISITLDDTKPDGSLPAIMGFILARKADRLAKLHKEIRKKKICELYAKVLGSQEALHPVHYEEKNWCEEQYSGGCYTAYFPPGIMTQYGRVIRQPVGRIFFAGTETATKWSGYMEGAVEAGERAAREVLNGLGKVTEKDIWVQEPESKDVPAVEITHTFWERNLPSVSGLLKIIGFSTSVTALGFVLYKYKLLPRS

[3] = biological target: T1, Amine oxidase [flavin-containing] B; test: Inhibition of human MAOB at 5 nM by centrifugation-ultrafiltration method
Summary of the method: (§1)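 Reversibility test: hMAO-A or hMAO-B with compound was ultrafiltered on a 30 kDa membrane. Retained enzyme was resuspended in sodium phosphate buffer at 4 °C and recentrifuged, three centrifugations in all. An aliquot was then assayed fluorimetrically with p-tyramine/Amplex Red. Percent inhibition was computed for washed and unwashed samples against vehicle controls; n = 5.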

[4] = biological target: T2, Amine oxidase [flavin-containing] A; test: Reversible inhibition of human MAOA at 500 nM by centrifugation-ultrafiltration method; summary of the method: as §1
[5] = biological target: T1, Amine oxidase [flavin-containing] B; test: Inhibition of human MAOB at 5 uM
[6] = biological target: T2, Amine oxidase [flavin-containing] A; test: Inhibition of human MAOA at 500 nM; summary of the method: as §1
[7] = biological target: T1, Amine oxidase [flavin-containing] B; test: Inhibition of human MAOB at 100 uM by fluorimetry
Summary of the method: (§2)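 Recombinant human MAO-A or MAO-B, each at an amount set to oxidize 165 pmol p-tyramine/min, preincubated 15 min at 37 °C with compound in 0.05 M sodium phosphate pH 7.4. Reaction started with final 200 µM Amplex Red, 1 U/mL HRP and 1 mM p-tyramine. Resorufin fluorescence (ex 545, em 590 nm) read over 15 min at 37 °C; enzyme-free background subtracted.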

[8] = biological target: T2, Amine oxidase [flavin-containing] A; test: Reversible inhibition of human MAOA at 100 uM by centrifugation-ultrafiltration method; summary of the method: as §1
[9] = biological target: T2, Amine oxidase [flavin-containing] A; test: Inhibition of human MAOA at 100 nM
[10] = biological target: T2, Amine oxidase [flavin-containing] A; test: Inhibition of human MAOA at 100 uM by fluorimetry; summary of the method: as §2
[11] = biological target: T1, Amine oxidase [flavin-containing] B; test: Inhibition of human MAOB at 1 uM by fluorimetry

| SMILES | Ratio IC50 (Homo sapiens) | IC50 [1] [nM] | IC50 [2] [nM] | also measured |
| --- | --- | --- | --- | --- |
| COc1cccc(-c2csc(N/N=C/c3cccs3)n2)c1 | 0.93 | 494 | 458 |  |
| COc1cccc(-c2csc(NN=C3CCCCC3)n2)c1 | 60 | 31.9 | 1910 |  |
| COc1cccc(-c2csc(NN=C(C)C)n2)c1 | 0.87 | 5070 | 4430 |  |
| COc1cccc(-c2csc(N/N=C/c3cccnc3)n2)c1 | 0.18 | 2910 | 538 |  |
| COc1cccc(-c2csc(NN=C3CCC(C)CC3)n2)c1 (configuration not stated) | 21 | 35.5 | 749 |  |
| COc1cccc(-c2csc(N/N=C(\C)c3ccco3)n2)c1 | 0.2 | 1680 | 333 |  |
| COc1cccc(-c2csc(N/N=C(\C)c3cccnc3)n2)c1 | 119 | 3.81 | 455 | inhibition at 0.005 µM [3]: 67.2%; inhibition at 0.5 µM [4]: 65.1%; inhibition at 5 µM [5]: 63.7%; inhibition at 0.5 µM [6]: 59.1% |
| CCCCCC/C(C)=N/Nc1nc(-c2cccc(OC)c2)cs1 |  |  | 1380 | inhibition at 100 µM [7]: 40% |
| O=C1Nc2ccccc2C1=O [ISATIN] |  |  |  | inhibition at 100 µM [8]: 12.1%; inhibition at 0.1 µM [9]: 40.3%; inhibition at 100 µM [10]: 40% |
| COc1cccc(-c2csc(NN=C3CCCC3)n2)c1 | 0.56 | 1060 | 592 |  |
| COc1cccc(-c2csc(N/N=C/c3ccco3)n2)c1 | 0.051 | 6780 | 343 |  |
| COc1cccc(-c2csc(N/N=C(\C)c3ccccn3)n2)c1 |  |  |  | inhibition at 100 µM [7]: 40%; inhibition at 100 µM [10]: 40% |
| COc1cccc(-c2csc(N/N=C3\CCC(C)C3)n2)c1 (configuration not stated) | 6.3 | 231 | 1450 |  |
| COc1cccc(-c2csc(N/N=C(\C)c3cccc4ccccc34)n2)c1 |  |  |  | inhibition (INH) ([7]; 100 µM): Not Active; inhibition at 100 µM [10]: 40% |
| COc1cccc(-c2csc(N/N=C(\C)c3cccs3)n2)c1 | 1.15 | 551 | 636 |  |
| COc1cccc(-c2csc(NN=C3CCCCCC3)n2)c1 | 60 | 29.5 | 1780 |  |
| COc1cccc(-c2csc(N/N=C(\C)c3ccncc3)n2)c1 | 32 | 116 | 3710 |  |
| COc1cccc(-c2csc(N/N=C3\CCCC3C)n2)c1 (configuration not stated) | 31 | 26.6 | 836 |  |
| COc1cccc(-c2csc(N/N=C/c3c[nH]c4ccccc34)n2)c1 | 0.52 | 800 | 414 |  |
| COc1cccc(-c2csc(N/N=C(\C)c3cc4ccccc4oc3=O)n2)c1 | 0.8 | 6970 | 5560 |  |
| CCCCC/C(C)=N/Nc1nc(-c2cccc(OC)c2)cs1 | 0.17 | 6720 | 1150 |  |
| CCC/C(C)=N/Nc1nc(-c2cccc(OC)c2)cs1 | 1.5 | 871 | 1310 |  |
| COc1cccc(-c2csc(N/N=C3\CCCCC3C)n2)c1 (configuration not stated) | 60 | 12.2 | 737 |  |
| COc1cccc(-c2csc(N/N=C/c3ccncc3)n2)c1 | 0.61 | 1140 | 698 |  |
| O=C(NCCN1CCOCC1)c1ccc(Cl)cc1 [MOCLOBEMIDE] |  |  |  | IC50 [11]: Not Active |
| CCC(CC)=NNc1nc(-c2cccc(OC)c2)cs1 | 1.1 | 772 | 824 |  |
| COc1cccc(-c2csc(N/N=C/c3cccc4ccccc34)n2)c1 |  |  | 3640 | inhibition at 100 µM [7]: 40% |
| COc1cccc(-c2csc(N/N=C3\CCCC(C)C3)n2)c1 (configuration not stated) | 9.3 | 72.7 | 679 |  |
